Experimental data taken from PubChem BioAssay AID624399 (The Scripps Research Institute Molecular Screening Center, 2012).
Calls of active or inactive are those of the source.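 How the source made its calls: active means increase in reporter activity of 20% or more; inactive means increase below 20%, or a negative response.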

Test system: BG1Luc4E2 cells, ERE-luciferase luminescence, 24 h
Assay: activators of ER-driven luciferase reporter, late-stage follow-up, counter-screen for AHR activator project, BG1Luc4E2 ovarian carcinoma cells, luminescence (AID 624399)
Details: at 10 µM; hits give high values
How it was run: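 Repeats: triplicate wells per compound; assay system: BG1Luc4E2 cells, firefly luciferase reporter under two synthetic EREs; measured by: firefly luciferase luminescence measured after cell lysis; control set: 17β-estradiol at 1 nM as positive control; schedule: 24 h compound exposure at 37 °C after 5-day depletion; read-out: maximum % reporter activation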

Row | SMILES | activation
1 | Cc1cc(Nc2ccc(F)cc2)nc(N)n1 | -2.7% (inactive)
2 | CCOc1ccccc1NC(=O)c1ccc(C(=O)Nc2ccccc2OCC)nc1 | -2.8% (inactive)
3 | COc1ccc(-c2cc(-c3ccc(C)cc3O)[nH]n2)cc1 | -7.2% (inactive)
4 | COc1ccc(Nc2cc(Cl)nc(N)n2)cc1 | 2.2% (inactive)
5 | CN(Cc1cc(-c2cccs2)n[nH]1)Cc1coc2ccccc2c1=O | -2.6% (inactive)
6 | Cc1cccc(C)c1NC(=O)c1ccc(C(=O)Nc2c(C)cccc2C)nc1 | -5.1% (inactive)
7 | COc1ccc(Nc2cc(Cl)nc(N)n2)cc1OC | 13.6% (inactive)
8 | Cc1ccc(-c2cc(-c3ccc(Cl)cc3)n[nH]2)c(O)c1 | 3.2% (inactive)
9 | O=C(CSc1nc(-c2ccc(F)cc2)cs1)Nc1ccccn1 | 1% (inactive)
10 | Cc1ccnc(NC(=O)CSc2nc3ccccc3s2)c1 | -3.7% (inactive)
11 | Cc1csc(SCC(=O)Nc2ccccn2)n1 | -2.6% (inactive)
12 | Cc1ccc(NC(=O)c2ccc(C(=O)Nc3ccc(C)cc3C)nc2)c(C)c1 | -1.6% (inactive)
13 | COc1ccc(Cl)cc1NC(=O)c1ccc(C(=O)Nc2cc(Cl)ccc2OC)nc1 | -3.6% (inactive)
14 | Cc1ccc(-c2cc(-c3ccc(F)cc3)n[nH]2)c(O)c1 | 5.8% (inactive)
15 | O=C(CSc1nc2ccccc2s1)Nc1ccc(Cl)cn1 | -2% (inactive)
16 | Cc1cc(Br)cc(C)c1Nc1ccnc(Nc2ccc(C#N)cc2)n1 | -3.5% (inactive)
17 | Cc1ccc(O)c(-c2cc(-c3ccccc3Cl)[nH]n2)c1 | 11.6% (inactive)
18 | Cc1ccc(-c2cc(-c3cccc(F)c3)n[nH]2)c(O)c1 | 3.8% (inactive)
19 | Cc1cccc(NC(=O)c2cc(-c3ccc(C)cc3O)n[nH]2)c1 | 1.8% (inactive)
20 | O=C(CSc1nc2ccccc2s1)Nc1ccccn1 | -1% (inactive)
21 | Nc1nc(Cl)cc(Nc2ccc(Oc3ccccc3)cc2)n1 | 3.3% (inactive)
22 | COc1ccc(O)c(-c2cc(-c3cccs3)[nH]n2)c1 | -3% (inactive)
23 | COc1ccc(NC(=O)c2ccc(C(=O)Nc3ccc(OC)cc3OC)nc2)c(OC)c1 | -0.5% (inactive)
24 | Nc1nc(Cl)cc(Nc2ccccc2F)n1 | -0.9% (inactive)
25 | CCOC(=O)c1c(C)nn(-c2cc(Cl)ccc2Cl)c1C | -3.3% (inactive)
